Measurements reported in ChEMBL document CHEMBL4118253, “Expedient synthesis and biological evaluation of alkenyl acyclic nucleoside phosphonate prodrugs” (Bioorg Med Chem, 2018).

Assays:
[1] = Cytotoxicity against MDCK cells assessed as alteration of cell morphology by microscopic analysis; format: cell-based, Canis lupus familiaris; settings: dog
[2] = tested on: Mammalian orthoreovirus 1; assay: Antiviral activity against Reovirus-1 infected in human HeLa cells assessed as inhibition of virus-induced cytopathicity; format: functional, organism-based; settings: Mammalian orthoreovirus 1, HeLa
Human alphaherpesvirus 3 [3] = assay: Antiviral activity against thymidine kinase deficient Varicella-Zoster virus infected in HEL cells assessed as reduction in virus plaque formation; format: functional, organism-based; settings: Human alphaherpesvirus 3, HEL
Influenza A virus H3N2 [4] = assay: Antiviral activity against Influenza A virus H3N2 infected in MDCK cells assessed as inhibition of virus-induced visual cytopathicity; format: functional, organism-based
Human alphaherpesvirus 1 [5] = assay: Antiviral activity against acyclovir-resistant thymidine kinase deficient Herpes simplex virus 1 KOS infected in HEL cells assessed as inhibition of virus-induced cytopathicity; format: functional, organism-based; settings: Human alphaherpesvirus 1, KOS
Human respirovirus 3 = assay: Antiviral activity against Parainfluenza virus 3 infected in human HeLa cells assessed as inhibition of virus-induced cytopathicity; format: functional, organism-based; settings: Human respirovirus 3, HeLa
Human alphaherpesvirus 2 = assay: Antiviral activity against Herpes simplex virus 2 G infected in HEL cells assessed as inhibition of virus-induced cytopathicity; format: functional, organism-based; settings: Human alphaherpesvirus 2, strain G
[6] = Cytotoxicity against human HeLa cells assessed as alteration of cell morphology by microscopic analysis; format: cell-based
Yellow fever virus = assay: Antiviral activity against Yellow fever virus infected in African green monkey Vero cells assessed as inhibition of virus-induced cytopathicity; format: functional, organism-based
Influenza A virus H3N2 [7] = assay: Antiviral activity against Influenza A virus H3N2 infected in MDCK cells assessed as inhibition of virus-induced cytopathicity by MTS assay; format: functional, organism-based
[8] = tested on: Respiratory syncytial virus; assay: Antiviral activity against Respiratory syncytial virus infected in human HeLa cells assessed as inhibition of virus-induced cytopathicity; format: functional, organism-based
Influenza B virus [9] = assay: Antiviral activity against Influenza B virus infected in MDCK cells assessed as inhibition of virus-induced cytopathicity by MTS assay; format: functional, organism-based
Human adenovirus 2 = assay: Antiviral activity against Adenovirus 2 infected in HEL cells assessed as inhibition of virus-induced cytopathicity; format: functional, organism-based; settings: Human mastadenovirus C
Human betaherpesvirus 5 [10] = assay: Antiviral activity against Human cytomegalovirus AD169 infected in HEL cells assessed as inhibition of virus-induced cytopathicity; format: functional, organism-based; settings: Human betaherpesvirus 5, AD169, HEL
Vaccinia virus = assay: Antiviral activity against Vaccinia virus infected in HEL cells assessed as inhibition of virus-induced cytopathicity; format: functional, organism-based; settings: Orthopoxvirus vaccinia
Human betaherpesvirus 5 [11] = assay: Antiviral activity against Human cytomegalovirus Davis infected in HEL cells assessed as inhibition of virus-induced cytopathicity; format: functional, organism-based; settings: Human betaherpesvirus 5, Davis
Human alphaherpesvirus 1 [12] = assay: Antiviral activity against Herpes simplex virus 1 KOS infected in HEL cells assessed as inhibition of virus-induced cytopathicity; format: functional, organism-based; settings: Human alphaherpesvirus 1, KOS
Human coronavirus 229E = assay: Antiviral activity against Human coronavirus 229E infected in HEL cells assessed as inhibition of virus-induced cytopathicity; format: functional, organism-based
[13] = Cytotoxicity against African green monkey Vero cells assessed as alteration of cell morphology by microscopic analysis; format: cell-based; settings: chlorocebus sabaeus
How it was run: (§1)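 The value is the minimal cytotoxic concentration (MCC), the lowest concentration that causes a microscopically visible change in cell morphology. It was read in the same HEL or Vero cell cultures used for the antiviral tests.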

Coxsackievirus B4 = assay: Antiviral activity against Coxsackie virus B4 infected in African green monkey Vero cells assessed as inhibition of virus-induced cytopathicity; format: functional, organism-based; settings: Enterovirus B
Influenza A virus [14] = assay: Antiviral activity against Influenza A virus H1N1 infected in MDCK cells assessed as inhibition of virus-induced visual cytopathicity; format: functional, organism-based
Sindbis virus = assay: Antiviral activity against Sindbis Virus infected in African green monkey Vero cells assessed as inhibition of virus-induced cytopathicity; format: functional, organism-based
Punta Toro virus = assay: Antiviral activity against Punta Toro virus infected in African green monkey Vero cells assessed as inhibition of virus-induced cytopathicity; format: functional, organism-based
[15] = Cytotoxicity against HEL cells assessed as alteration of cell morphology by microscopic analysis; format: cell-based; settings: human; how it was run: as §1
Human alphaherpesvirus 3 [16] = assay: Antiviral activity against thymidine kinase expressing Varicella-Zoster virus infected in HEL cells assessed as reduction in virus plaque formation; format: functional, organism-based; settings: Human alphaherpesvirus 3, HEL
Influenza A virus [17] = assay: Antiviral activity against Influenza A virus H1N1 infected in MDCK cells assessed as inhibition of virus-induced cytopathicity by MTS assay; format: functional, organism-based
Influenza B virus [18] = assay: Antiviral activity against Influenza B virus infected in MDCK cells assessed as inhibition of virus-induced visual cytopathicity; format: functional, organism-based
[19] = tested on: Vesicular stomatitis virus; assay: Antiviral activity against Vesicular stomatitis virus infected in human HeLa cells assessed as inhibition of virus-induced cytopathicity; format: functional, organism-based
[20] = Half life in human serum by 31P NMR analysis; format: ADME, cell-free
[21] = Half life in rat serum by 31P NMR analysis; format: ADME, cell-free

Compound	MCC [1]	EC50 [2]	EC50 (Human alphaherpesvirus 3 [3])	EC50 (Influenza A virus H3N2 [4])	EC50 (Human alphaherpesvirus 1 [5])	EC50 (Human respirovirus 3)	EC50 (Human alphaherpesvirus 2)	MCC [6]	EC50 (Yellow fever virus)	EC50 (Influenza A virus H3N2 [7])	EC50 [8]	EC50 (Influenza B virus [9])	EC50 (Human adenovirus 2)	EC50 (Human betaherpesvirus 5 [10])	EC50 (Vaccinia virus)	EC50 (Human betaherpesvirus 5 [11])	EC50 (Human alphaherpesvirus 1 [12])	EC50 (Human coronavirus 229E)	MCC [13]	EC50 (Coxsackievirus B4)	further results
C/C(=C\CP(=O)(N[C@@H](C)C(=O)OC(C)C)Oc1cccc2c1CCCC2)Cn1ccc(=O)[nH]c1=O (some centres not stated)	> 100 µM	> 100 µM	71.5 µM	> 100 µM	> 100 µM	> 100 µM	> 100 µM	> 100 µM	> 100 µM	> 100 µM	> 100 µM	> 100 µM	> 100 µM	> 100 µM	> 100 µM	> 100 µM	> 100 µM	> 100 µM	> 100 µM	> 100 µM	EC50 (Influenza A virus [14]): > 100 µM; EC50 (Sindbis virus): > 100 µM; EC50 (Punta Toro virus): > 100 µM; MCC [15]: > 100 µM; EC50 (Human alphaherpesvirus 3 [16]): 29.9 µM; EC50 (Influenza A virus [17]): > 100 µM; EC50 (Influenza B virus [18]): > 100 µM; EC50 [19]: > 100 µM
C/C(=C\CP(=O)(N[C@@H](C)C(=O)OC(C)C)Oc1ccccc1)Cn1ccc(=O)[nH]c1=O (some centres not stated)	> 100 µM	> 100 µM	> 100 µM	> 100 µM	> 100 µM	> 100 µM	> 100 µM	> 100 µM	> 100 µM	> 100 µM	> 100 µM	> 100 µM	> 100 µM	> 100 µM	> 100 µM	> 100 µM	> 100 µM	> 100 µM	> 100 µM	> 100 µM	EC50 (Influenza A virus [14]): > 100 µM; EC50 (Sindbis virus): > 100 µM; EC50 (Punta Toro virus): > 100 µM; MCC [15]: > 100 µM; EC50 (Human alphaherpesvirus 3 [16]): > 100 µM; EC50 (Influenza A virus [17]): > 100 µM; EC50 (Influenza B virus [18]): > 100 µM; EC50 [19]: > 100 µM
C/C(=C\CP(=O)(N[C@@H](C)C(=O)OCc1ccccc1)Oc1cccc2c1CCCC2)Cn1ccc(=O)[nH]c1=O (some centres not stated)	> 100 µM	> 100 µM	52.5 µM	> 100 µM	> 100 µM	> 100 µM	> 100 µM	≥ 100 µM	> 100 µM	> 100 µM	> 100 µM	> 100 µM	> 100 µM	> 100 µM	> 100 µM	> 100 µM	> 100 µM	> 100 µM	≥ 100 µM	> 100 µM	EC50 (Influenza A virus [14]): > 100 µM; EC50 (Sindbis virus): > 100 µM; EC50 (Punta Toro virus): > 100 µM; MCC [15]: > 100 µM; EC50 (Human alphaherpesvirus 3 [16]): 55.7 µM; EC50 (Influenza A virus [17]): > 100 µM; EC50 (Influenza B virus [18]): > 100 µM; EC50 [19]: > 100 µM
C/C(=C\CP(=O)(N[C@@H](C)C(=O)OCc1ccccc1)Oc1cccc2ccccc12)Cn1ccc(=O)[nH]c1=O (some centres not stated)	> 100 µM	> 100 µM	58.5 µM	> 100 µM	> 100 µM	> 100 µM	> 100 µM	> 100 µM	> 100 µM	> 100 µM	> 100 µM	> 100 µM	> 100 µM	> 100 µM	> 100 µM	> 100 µM	> 100 µM	> 100 µM	> 100 µM	> 100 µM	EC50 (Influenza A virus [14]): > 100 µM; EC50 (Sindbis virus): > 100 µM; EC50 (Punta Toro virus): > 100 µM; MCC [15]: > 100 µM; EC50 (Human alphaherpesvirus 3 [16]): 100 µM; EC50 (Influenza A virus [17]): > 100 µM; EC50 (Influenza B virus [18]): > 100 µM; EC50 [19]: > 100 µM
C/C(=C\CP(=O)(N[C@@H](C)C(=O)OC(C)C)Oc1cccc2c1CCCC2)Cn1cc(C)c(=O)[nH]c1=O (some centres not stated)	> 100 µM	> 100 µM	53.5 µM	> 100 µM	> 100 µM	> 100 µM	> 100 µM	≥ 20 µM	> 100 µM	> 100 µM	> 100 µM	> 100 µM	> 100 µM	> 100 µM	> 100 µM	> 20 µM	> 100 µM	> 100 µM	≥ 20 µM	> 100 µM	t1/2 [20]: > 12 h; t1/2 [21]: > 12 h; EC50 (Influenza A virus [14]): > 100 µM; EC50 (Sindbis virus): > 100 µM; EC50 (Punta Toro virus): > 100 µM; MCC [15]: > 100 µM; EC50 (Human alphaherpesvirus 3 [16]): 58.5 µM; EC50 (Influenza A virus [17]): > 100 µM; EC50 (Influenza B virus [18]): > 100 µM; EC50 [19]: > 100 µM
